This passage reports MIC results from ChEMBL document CHEMBL1152472, “AdeIJK, a resistance-nodulation-cell division pump effluxing multiple antibiotics in Acinetobacter baumannii” (2008).

≈ marks a conversion by molar mass, not a printed value.

Assay [1] concerns Acinetobacter baumannii. Put plainly: Antimicrobial activity against Acinetobacter baumannii BM4454 isolated from patient with urinary tract infection by E test. To be noted: BM4454, Urine. It counts as functional. The method in brief: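 MIC read by E-test strip on solid medium against the multiresistant AdeABC-overexpressing urinary isolate. Strains were grown at 37°C in brain heart infusion or LB.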

For assay [2], the system named is Acinetobacter baumannii. Put plainly: Antimicrobial activity against Acinetobacter baumannii BM4579 expressing deltaadeIJK genes isolated from patient with urinary tract infection by E test. It counts as functional. To be noted: BM4579, Urine. The method, boiled down: (§1)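 MICs determined on solid medium (Mueller-Hinton agar) by E-test. The strains are deletion-insertion derivatives of multiresistant urinary isolate BM4454 that lack adeIJK, adeABC or both. Strains were grown at 37°C in brain heart infusion broth or agar or in LB.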

For assay [3], the system named is Acinetobacter baumannii. Put plainly: Antimicrobial activity against Acinetobacter baumannii BM4652 expressing adeIJK genes with pAT807 isolated from patient with urinary tract infection by E test. It counts as functional. The following applies: BM4652, Urine. The method in brief:
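E-test MIC on solid medium, with 0.005 mM IPTG added to induce adeIJK carried on plasmid pAT807 in the ΔadeIJK host. Growth was at 37°C.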

For assay [4], the system named is Acinetobacter baumannii. Put plainly: Antimicrobial activity against Acinetobacter baumannii BM4652 expressing adeABC adeIJK double mutant isolated from patient with urinary tract infection by E test. It counts as functional. The following applies: BM4652, Urine. The method, boiled down: as §1
Assay [5] deals with Acinetobacter baumannii. Put plainly: Antimicrobial activity against Acinetobacter baumannii BM4651 expressing deltaadeABC genes isolated from patient with urinary tract infection by E test. To be noted: BM4651, Urine.
The subject of assay [6] is Acinetobacter baumannii. Put plainly: Antimicrobial activity against Acinetobacter baumannii BM4579 expressing adeIJK genes with pAT807 isolated from patient with urinary tract infection by E test. The following applies: BM4579, Urine.
Assay [7] relates to Acinetobacter baumannii. Put plainly: Antimicrobial activity against Acinetobacter baumannii BM4652 expressing adeABC adeIJK double mutant isolated from patient with urinary tract infection by agar dilution method. Type of assay: functional. To be noted: BM4652, Urine. The method in brief:
(§2)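 MICs determined by agar dilution on Mueller-Hinton agar with 10^4 CFU/spot; this method was used for ticarcillin and SDS. The strains are ΔadeIJK or ΔadeABC ΔadeIJK deletion-insertion derivatives of urinary isolate BM4454, grown at 37°C in brain heart infusion or LB medium.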

Assay [8] deals with Acinetobacter baumannii. The assay can be described thus: Antimicrobial activity against Acinetobacter baumannii BM4579 expressing adeIJK genes with pAT807 isolated from patient with urinary tract infection by E test. Type of assay: functional. The following applies: BM4579, Urine, in the assay text read “agar dilution method” for “E test”. A general note: Agar dilution tests growth on a series of plates holding different concentrations.

Assay [9] relates to Acinetobacter baumannii. The assay can be described thus: Antimicrobial activity against Acinetobacter baumannii BM4651 expressing deltaadeIJK genes isolated from patient with urinary tract infection by agar dilution method. The following applies: BM4651, Urine, in the assay text read “deltaadeABC” for “deltaadeIJK”. Type of assay: functional. The method, boiled down:
(§3)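 MIC by agar dilution, the method used for ticarcillin and SDS. Strains were grown at 37°C in brain heart infusion or LB.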

In assay [10] the test system is Acinetobacter baumannii. Put plainly: Antimicrobial activity against Acinetobacter baumannii BM4579 expressing deltaadeIJK genes isolated from patient with urinary tract infection by agar dilution method. Type of assay: functional. The following applies: BM4579, Urine. The method in brief:
as §2

Assay [11] relates to Acinetobacter baumannii. Put plainly: Antimicrobial activity against Acinetobacter baumannii BM4454 isolated from patient with urinary tract infection by agar dilution method. It counts as functional. To be noted: BM4454, Urine. The method, boiled down:
as §3

Assay [12] deals with Acinetobacter baumannii. Put plainly: Antimicrobial activity against Acinetobacter baumannii BM4652 expressing adeIJK genes with pAT807 isolated from patient with urinary tract infection by agar dilution method. Type of assay: functional. The following applies: BM4652, Urine. The method, boiled down:
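Agar-dilution MIC (ticarcillin, SDS), with 0.005 mM IPTG added to induce plasmid pAT807-borne adeIJK in the ΔadeIJK background. Growth was at 37°C.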

As to `CC[C@H]1OC(=O)[C@H](C)[C@@H](O[C@H]2C[C@@](C)(OC)[C@@H](O)[C@H](C)O2)[C@H](C)[C@@H](O[C@@H]2O[C@H](C)C[C@H](N(C)C)[C@H]2O)[C@](C)(O)C[C@@H](C)CN(C)[C@H](C)[C@@H](O)[C@]1(C)O` [AZITHROMYCIN], the MIC (in general, the lowest concentration that inhibits growth of the organism) with Acinetobacter baumannii [1] amounted to 96 µg/mL (≈ 128 µM); with Acinetobacter baumannii [2], 96 µg/mL (≈ 128 µM); with Acinetobacter baumannii [3], 24 µg/mL (≈ 32 µM); against Acinetobacter baumannii [4], 1.5 µg/mL (≈ 2 µM); with Acinetobacter baumannii [5], 1.5 µg/mL (≈ 2 µM); with Acinetobacter baumannii [6] it was 96 µg/mL (≈ 128 µM).

`CO/N=C(\C(=O)N[C@@H]1C(=O)N2C(C(=O)O)=C(COC(C)=O)CS[C@H]12)c1csc(N)n1` [CEFOTAXIME]: the MIC was determined as 8 µg/mL (≈ 17.6 µM) in the assay on Acinetobacter baumannii [1]; 1.5 µg/mL (≈ 3.29 µM) in the assay on Acinetobacter baumannii [2]; 0.25 µg/mL (≈ 0.549 µM) against Acinetobacter baumannii [3]; 1.5 µg/mL (≈ 3.29 µM) with Acinetobacter baumannii [4]; 8 µg/mL (≈ 17.6 µM) against Acinetobacter baumannii [5]; 3 µg/mL (≈ 6.59 µM) with Acinetobacter baumannii [6].

Take `CN(C)c1cc(NC(=O)CNC(C)(C)C)c(O)c2c1C[C@H]1C[C@H]3[C@H](N(C)C)C(O)=C(C(N)=O)C(=O)[C@@]3(O)C(O)=C1C2=O` [TIGECYCLINE]: the MIC was 4 µg/mL (≈ 6.83 µM) in the assay on Acinetobacter baumannii [1]; 1.5 µg/mL (≈ 2.56 µM) with Acinetobacter baumannii [2]; 3 µg/mL (≈ 5.12 µM) with Acinetobacter baumannii [3]; 0.047 µg/mL (≈ 0.0803 µM) in the assay on Acinetobacter baumannii [4]; 0.5 µg/mL (≈ 0.854 µM) against Acinetobacter baumannii [5]; 2 µg/mL (≈ 3.41 µM) against Acinetobacter baumannii [6].

With `CCn1cc(C(=O)O)c(=O)c2cc(F)c(N3CCN(C)CC3)cc21` [PEFLOXACIN], the MIC in the assay with Acinetobacter baumannii [1] stood at 48 µg/mL (≈ 144 µM); against Acinetobacter baumannii [2], 24 µg/mL (≈ 72 µM); in the assay on Acinetobacter baumannii [3], 12 µg/mL (≈ 36 µM); against Acinetobacter baumannii [4] it was 4 µg/mL (≈ 12 µM); against Acinetobacter baumannii [5], 24 µg/mL (≈ 72 µM); against Acinetobacter baumannii [6] it was 48 µg/mL (≈ 144 µM).

With `CCC[C@@H]1C[C@@H](C(=O)N[C@@H]([C@H]2O[C@H](SC)[C@H](O)[C@@H](O)[C@H]2O)[C@H](C)Cl)N(C)C1` [CLINDAMYCIN], the MIC in the assay on Acinetobacter baumannii [1] is above 256 µg/mL; in the assay with Acinetobacter baumannii [2] it was 48 µg/mL (≈ 113 µM); against Acinetobacter baumannii [3] it was 2 µg/mL (≈ 4.71 µM); against Acinetobacter baumannii [4] it was 2 µg/mL (≈ 4.71 µM); with Acinetobacter baumannii [5] it was above 256 µg/mL; with Acinetobacter baumannii [6], 48 µg/mL (≈ 113 µM).

`CC1(C)S[C@@H]2[C@H](NC(=O)[C@H](C(=O)O)c3ccsc3)C(=O)N2[C@H]1C(=O)O` [TICARCILLIN]: the MIC was 1 µg/mL (≈ 2.6 µM) in the assay with Acinetobacter baumannii [7]; above 256 µg/mL against Acinetobacter baumannii [8]; 8 µg/mL (≈ 20.8 µM) against Acinetobacter baumannii [9]; 1 µg/mL (≈ 2.6 µM) in the assay on Acinetobacter baumannii [10]; 8 µg/mL (≈ 20.8 µM) in the assay with Acinetobacter baumannii [11]; above 256 µg/mL against Acinetobacter baumannii [12].

Regarding `C[C@@H](O)[C@H]1C(=O)N2C(C(=O)O)=C(SCCNC=N)C[C@H]12` [IMIPENEM ANHYDROUS], the MIC with Acinetobacter baumannii [1] stood at 0.5 µg/mL (≈ 1.67 µM); with Acinetobacter baumannii [2], 0.25 µg/mL (≈ 0.835 µM); in the assay with Acinetobacter baumannii [3], 96 µg/mL (≈ 321 µM); against Acinetobacter baumannii [4], 0.25 µg/mL (≈ 0.835 µM); in the assay on Acinetobacter baumannii [5] it was 0.5 µg/mL (≈ 1.67 µM); in the assay on Acinetobacter baumannii [6], 0.25 µg/mL (≈ 0.835 µM).

For `CN(C)c1ccc(O)c2c1C[C@H]1C[C@H]3[C@H](N(C)C)C(O)=C(C(N)=O)C(=O)[C@@]3(O)C(O)=C1C2=O` [MINOCYCLINE], the MIC with Acinetobacter baumannii [1] came to 1.5 µg/mL (≈ 3.28 µM); against Acinetobacter baumannii [2], 0.25 µg/mL (≈ 0.546 µM); with Acinetobacter baumannii [3], 0.75 µg/mL (≈ 1.64 µM); in the assay on Acinetobacter baumannii [4], 0.064 µg/mL (≈ 0.14 µM); in the assay on Acinetobacter baumannii [5], 0.5 µg/mL (≈ 1.09 µM); against Acinetobacter baumannii [6] it was 1 µg/mL (≈ 2.19 µM).

As to `C[C@H]1COc2c(N3CCN(C)CC3)c(F)cc3c(=O)c(C(=O)O)cn1c23.C[C@H]1COc2c(N3CCN(C)CC3)c(F)cc3c(=O)c(C(=O)O)cn1c23.O` [LEVOFLOXACIN], the MIC was 12 µg/mL against Acinetobacter baumannii [1]; 6 µg/mL in the assay on Acinetobacter baumannii [2]; 2 µg/mL against Acinetobacter baumannii [3]; 0.38 µg/mL with Acinetobacter baumannii [4]; 3 µg/mL in the assay on Acinetobacter baumannii [5].

For the molecule `CN(C)[C@@H]1C(O)=C(C(N)=O)C(=O)[C@@]2(O)C(O)=C3C(=O)c4c(O)cccc4[C@@](C)(O)[C@H]3C[C@@H]12` [TETRACYCLINE], the MIC with Acinetobacter baumannii [1] was 48 µg/mL (≈ 108 µM); in the assay on Acinetobacter baumannii [2], 4 µg/mL (≈ 9 µM); in the assay on Acinetobacter baumannii [3], 0.75 µg/mL (≈ 1.69 µM); in the assay with Acinetobacter baumannii [4], 0.5 µg/mL (≈ 1.13 µM); in the assay on Acinetobacter baumannii [5], 8 µg/mL (≈ 18 µM); in the assay on Acinetobacter baumannii [6], 6 µg/mL (≈ 13.5 µM).

Consider `CO[C@H]1/C=C/O[C@@]2(C)Oc3c(C)c(O)c4c(O)c(c(/C=N/N5CCN(C)CC5)c(O)c4c3C2=O)NC(=O)/C(C)=C\C=C\[C@H](C)[C@H](O)[C@@H](C)[C@@H](O)[C@@H](C)[C@H](OC(C)=O)[C@@H]1C` [RIFAMPIN], for which the MIC in the assay on Acinetobacter baumannii [1] was determined as 4 µg/mL (≈ 4.86 µM); against Acinetobacter baumannii [2], 2 µg/mL (≈ 2.43 µM); in the assay on Acinetobacter baumannii [3] it was 1.5 µg/mL (≈ 1.82 µM); against Acinetobacter baumannii [4], 2 µg/mL (≈ 2.43 µM); against Acinetobacter baumannii [5], 4 µg/mL (≈ 4.86 µM); in the assay with Acinetobacter baumannii [6], 2 µg/mL (≈ 2.43 µM).

With `O=C(N[C@H](CO)[C@H](O)c1ccc([N+](=O)[O-])cc1)C(Cl)Cl` [CHLORAMPHENICOL], the MIC against Acinetobacter baumannii [1] amounted to 256 µg/mL (≈ 792 µM); against Acinetobacter baumannii [2], 64 µg/mL (≈ 198 µM); in the assay on Acinetobacter baumannii [3] it was 6 µg/mL (≈ 18.6 µM); with Acinetobacter baumannii [4], 16 µg/mL (≈ 49.5 µM); against Acinetobacter baumannii [5], 128 µg/mL (≈ 396 µM); in the assay on Acinetobacter baumannii [6] it was 96 µg/mL (≈ 297 µM).

For `COc1c(N2C[C@@H]3CCCN[C@@H]3C2)c(F)cc2c(=O)c(C(=O)O)cn(C3CC3)c12` [MOXIFLOXACIN], the MIC with Acinetobacter baumannii [1] worked out at 12 µg/mL (≈ 29.9 µM); against Acinetobacter baumannii [2] it was 12 µg/mL (≈ 29.9 µM); in the assay on Acinetobacter baumannii [4], 0.5 µg/mL (≈ 1.25 µM); against Acinetobacter baumannii [5], 3 µg/mL (≈ 7.47 µM); against Acinetobacter baumannii [6], 16 µg/mL (≈ 39.9 µM).

Consider `CC[C@H]1OC(=O)[C@H](C)[C@@H](O[C@H]2C[C@@](C)(OC)[C@@H](O)[C@H](C)O2)[C@H](C)[C@@H](O[C@@H]2O[C@H](C)C[C@H](N(C)C)[C@H]2O)[C@](C)(O)C[C@@H](C)C(=O)[C@H](C)[C@@H](O)[C@]1(C)O` [ERYTHROMYCIN], for which the MIC against Acinetobacter baumannii [1] amounted to 12 µg/mL (≈ 16.4 µM); in the assay with Acinetobacter baumannii [2], 8 µg/mL (≈ 10.9 µM); against Acinetobacter baumannii [3], 3 µg/mL (≈ 4.09 µM); in the assay on Acinetobacter baumannii [4] it was 1.5 µg/mL (≈ 2.04 µM); with Acinetobacter baumannii [5], 4 µg/mL (≈ 5.45 µM); against Acinetobacter baumannii [6], 12 µg/mL (≈ 16.4 µM).
